Data set [1] is described as follows: Half-life in OFA rat at 1 mg/kg, iv measured upto 24 hrs by HPLC/UV analysis. It is filed as ADME, organism-based. Particulars: in vivo. The procedure, abridged:
(§1)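 Catheters were placed in the femoral artery and vein of female OFA rats, followed by 96 h recovery. IV doses went into the femoral vein: 2.5 mg/kg in ethanol/dimethylisosorbide/PEG400/5 % glucose (10/15/35/40), or 1 mg/kg in NMP/PEG200 (30:70). Plasma samples at 5, 15, 30 min and 1, 2, 4, 6, 8, 24 h. Parameters reported over 24 h. n=2–4.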

Data set [2] in a line: Half life in OFA rat at 3 mg/kg, po measured upto 24 hrs by HPLC/UV analysis. The conditions noted are these: in vivo. It is filed as ADME, organism-based. In a few lines:
(§2)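 Female OFA rats, femoral artery/vein catheterized and recovered 96 h. Oral gavage of a micronized suspension in 0.5 % carboxymethyl cellulose at 25 or 3 mg/kg. Bioavailability taken against femoral-vein iv dosing. Plasma sampled 5 min–24 h (9 time points).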

Data set [3] can be described thus: Volume of distribution at steady state in OFA rat at 1 mg/kg, iv measured upto 24 hrs by HPLC/UV analysis. In kind it is ADME, organism-based. Particulars: in vivo, read-out: Vdss. The procedure, abridged: (§3)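 Female OFA rats with femoral artery and vein catheters, 96 h recovery. IV into femoral vein: 2.5 mg/kg in ethanol/dimethylisosorbide/PEG400/D5W (10/15/35/40) or 1 mg/kg in NMP/PEG200 (30:70). Plasma sampled at 5, 15, 30 min, 1, 2, 4, 6, 8, 24 h; drug measured by HPLC (UV or MS-MS stated); parameters dose normalized, n=2-4.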

Data set [4] in a line: Dose normalized AUC(0 to infinity) in OFA rat at 3 mg/kg, po measured upto 24 hrs by HPLC/UV analysis. It is filed as ADME, organism-based. Particulars: in vivo. The procedure, abridged:
as §2

Data set [5] is described as follows: Oral bioavailability in OFA rat at 3 mg/kg measured upto 24 hrs by HPLC/UV analysis. In kind it is ADME, organism-based. Particulars: in vivo. The procedure, abridged: as §2
Data set [6] can be described thus: Dose normalized Cmax in OFA rat at 3 mg/kg, po measured upto 24 hrs by HPLC/UV analysis. The conditions noted are these: in vivo. It is filed as ADME, organism-based. In a few lines:
as §2

Data set [7] in a line: Half-life in OFA rat at 2.5 mg/kg, iv measured upto 24 hrs by HPLC/UV analysis. It is filed as ADME, organism-based. The conditions noted are these: in vivo. The procedure, abridged:
as §1

Data set [8] in a line: Volume of distribution at steady state in OFA rat at 2.5 mg/kg, iv measured upto 24 hrs by HPLC/UV analysis. It is filed as ADME, organism-based. Particulars: in vivo, read-out: Vdss. The procedure, abridged:
as §3

A short description of data set [9]: Half life in OFA rat at 25 mg/kg, po measured upto 24 hrs by HPLC/UV analysis. In kind it is ADME, organism-based. The conditions noted are these: in vivo. In a few lines:
as §2

Data set [10] is described as follows: Dose normalized Cmax in OFA rat at 25 mg/kg, po measured upto 24 hrs by HPLC/UV analysis. In kind it is ADME, organism-based. The conditions noted are these: in vivo. In a few lines:
as §2

Data set [11] has as its target Tyrosine-protein kinase ABL1 (Homo sapiens) (UniProt P00519). In words: Inhibition of human recombinant GST-fused ABL expressed in baculovirus expression system using poly-Glu-Tyr (4:1) as substrate measured after 10 mins in presence of gamma-[33P]-ATP by scintillation counting analysis. In a few lines: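 GST-fused kinase domains were expressed in baculovirus and purified on glutathione-Sepharose. 10 min at ambient temperature, stopped with EDTA. Filter binding and scintillation counting. IC50 by linear regression of percent inhibition.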

Data set [12] is described as follows: Antitumor activity against rat BN472 cell implanted in Brown-Norway rat assessed as T/C ratio at 1 mg/kg, po administered once every 2 days measured upto 14 days. In kind it is functional. Particulars: time <= 14 day. The procedure, abridged:
(§4)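 Female Brown-Norway rats (160-180 g) given 3 mm³ BN472 tumor fragments in mammary fat pads; at about 200 mm², randomized into groups of 7-8 and dosed orally with compound or PEG300 vehicle over 14 days; tumor growth followed, T/C computed; significance by 2-way RM-ANOVA.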

Data set [13] has as its system B16-BL6. In words: Antitumor activity against mouse B16-BL6 cells implanted in C57BL/6jNpa mouse assessed as primary tumor growth inhibition by measuring T/C ratio at 3 mg/kg, po qd administered once every 2 days started on day 7 post implantation measured after 21 days. In kind it is functional. Particulars: time 7-21 day. In a few lines:
(§5)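 Female C57BL/6JNpa mice, 50000 B16/BL6 cells intradermally in both ear pinnae; primary tumor area (mm²) imaged days 7, 14, 21; randomized day 7 into groups of 5-6, oral dosing in PEG200 or PEG300 vehicle daily (or every 2 days) for 14 days; day 21 cervical lymph nodes weighed, metastasis lysates assayed for TIE-2 by ELISA; T/C ratios.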

Data set [14] is filed under the species Mus musculus. In words: Antiangiogenic activity in C57BL/6jNpa mouse harbouring mouse B16-BL6 cells assessed as reduction in K-trans level measured after 3 days by DCE-MRI assay relative to control. Particulars: time 3 day. More on the design: scale not given: the % may be the effect or the level left. In kind it is functional. In a few lines:
(§6)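 C57BL/6JNpa mice bearing B16/BL6 cervical lymph-node metastases, at least 8 per group, anaesthetized and given contrast agent; DCE-MRI Ktrans and iAUEC (permeability) and Vp (plasma volume) measured before and again after daily treatment; change per mouse recorded, mean ± SEM, one-way ANOVA with Holm-Sidak comparisons versus vehicle.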

The species named for data set [15] is Mus musculus. In words: Antiangiogenic activity in C57BL/6jNpa mouse harbouring mouse B16-BL6 cells assessed as reduction in tumor plasma volume measured after 3 days by DCE-MRI assay relative to control. More on the design: scale not given: the % may be the effect or the level left. The conditions noted are these: time 3 day. In kind it is functional. The procedure, abridged: as §6

The species entered for data set [16] is Mus musculus. In words: Antiangiogenic activity in C57BL/6jNpa mouse harbouring mouse B16-BL6 cells assessed as reduction in iAUEC level by measuring T/C ratio measured after 3 days by DCE-MRI assay. It is filed as functional. The conditions noted are these: time 3 day. The procedure, abridged:
as §6

Data set [17] is described as follows: Antitumor activity against rat BN472 cell implanted in Brown-Norway rat assessed as T/C ratio at 1 mg/kg, po qd measured upto 14 days. It is filed as functional. The conditions noted are these: time <= 14 day. In a few lines: as §4
Data set [18] has as its system BN472 cell. In words: Induction of apoptosis in rat BN472 cell implanted in Brown-Norway rat assessed as effect on caspase 3 level at 3 mg/kg, po qd measured upto 14 days by microscopic analysis. In kind it is functional, organism-based. Particulars: time <= 14.0 day. The procedure, abridged:
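BN472 fragments were grown in mammary fat pads of female Brown-Norway rats and dosed orally for 14 days. Hoechst dye was given i.v. 2 min before sacrifice. Excised tumors were cut as 10 micron frozen sections, blocked with 10 % normal goat serum/0.1 % Triton X-100 and stained with rabbit anti-rat caspase 3 (1:10), then a TRITC or FITC secondary. Read by fluorescence microscopy.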

The species named for data set [19] is Mus musculus. In words: Antiangiogenic activity in C57BL/6jNpa mouse harbouring mouse B16-BL6 cells assessed as reduction in K-trans level by measuring T/C ratio measured after 3 days by DCE-MRI assay. It is filed as functional. The conditions noted are these: time 3 day. In a few lines:
as §6

Data set [20] deals with B16-BL6. In words: Antitumor activity against mouse B16-BL6 cells implanted in C57BL/6jNpa mouse assessed as metastatic tumor growth inhibition at 3 mg/kg, po qd administered once every 2 days started on day 7 post implantation measured after 21 days relative to control. It is filed as functional, organism-based. Particulars: time 7-21 day. The procedure, abridged: as §5

The species named for data set [21] is Mus musculus. In words: Antiangiogenic activity in C57BL/6jNpa mouse harbouring mouse B16-BL6 cells assessed as reduction in tumor plasma volume by measuring T/C ratio measured after 3 days by DCE-MRI assay. It is filed as functional. Particulars: time 3 day. The procedure, abridged:
as §6

The subject of data set [22] is BN472 cell. In words: Antitumor activity against rat BN472 cell implanted in Brown-Norway rat assessed as reduction in perfused blood vessels at 3 mg/kg, po qd measured upto 14 days by Hoechst staining based microscopic analysis. It is filed as functional, organism-based. The conditions noted are these: time <= 14.0 day. In a few lines:
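BN472-bearing Brown-Norway rats dosed orally; Hoechst dye i.v. shortly before sacrifice to mark perfused vessels; tumors cryosectioned at 10 micron, blocked in 10 % goat serum/0.1 % Triton X-100, stained with rabbit anti-Ki67 (1:200) or anti-caspase 3 (1:10) and fluorescent secondary antibodies; fluorescence microscopy.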

We go through three molecules from ChEMBL document CHEMBL5252510, “A Novel Potent Oral Series of VEGFR2 Inhibitors Abrogate Tumor Growth by Inhibiting Angiogenesis” (J Med Chem, 2016).

Activity calls are given as the source filed them. No cut-off for these calls is given here.

By half-life is commonly meant the time in which the quantity being followed falls by half. The bioavailability is dose-corrected exposure relative to a reference, in per cent.

Chain of Tyrosine-protein kinase ABL1 (Homo sapiens) (P00519 whole entry, the tested form may be a part): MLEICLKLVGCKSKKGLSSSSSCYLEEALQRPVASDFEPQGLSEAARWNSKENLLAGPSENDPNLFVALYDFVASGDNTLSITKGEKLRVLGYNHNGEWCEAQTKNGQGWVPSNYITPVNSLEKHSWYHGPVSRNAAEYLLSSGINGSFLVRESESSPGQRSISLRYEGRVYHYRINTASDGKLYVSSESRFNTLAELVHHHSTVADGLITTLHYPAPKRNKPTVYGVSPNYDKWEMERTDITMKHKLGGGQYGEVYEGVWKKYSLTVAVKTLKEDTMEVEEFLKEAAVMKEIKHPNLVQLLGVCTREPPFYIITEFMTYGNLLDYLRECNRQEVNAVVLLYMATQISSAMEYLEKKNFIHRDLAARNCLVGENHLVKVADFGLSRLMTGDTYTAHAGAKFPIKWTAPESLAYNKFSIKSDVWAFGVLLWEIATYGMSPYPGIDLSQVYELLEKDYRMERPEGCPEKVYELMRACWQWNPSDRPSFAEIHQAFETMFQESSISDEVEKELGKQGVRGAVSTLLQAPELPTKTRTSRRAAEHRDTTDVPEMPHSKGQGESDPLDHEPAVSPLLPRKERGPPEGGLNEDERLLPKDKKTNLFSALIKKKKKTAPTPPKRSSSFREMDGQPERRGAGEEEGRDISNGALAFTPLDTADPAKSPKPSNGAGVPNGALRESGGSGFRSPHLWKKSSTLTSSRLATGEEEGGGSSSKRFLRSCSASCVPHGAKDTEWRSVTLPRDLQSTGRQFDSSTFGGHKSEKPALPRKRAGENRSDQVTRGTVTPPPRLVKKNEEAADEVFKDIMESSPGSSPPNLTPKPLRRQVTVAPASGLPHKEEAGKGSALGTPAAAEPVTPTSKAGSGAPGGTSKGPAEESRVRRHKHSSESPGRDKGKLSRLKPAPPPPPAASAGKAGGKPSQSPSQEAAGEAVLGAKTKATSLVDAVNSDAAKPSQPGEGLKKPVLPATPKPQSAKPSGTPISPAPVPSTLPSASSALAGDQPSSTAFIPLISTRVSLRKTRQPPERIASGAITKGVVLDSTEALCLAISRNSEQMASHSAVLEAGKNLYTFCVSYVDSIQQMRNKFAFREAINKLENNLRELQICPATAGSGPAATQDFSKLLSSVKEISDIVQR

Turning to `O=C(Nc1cccc(C(F)(F)F)c1)c1cccc2cc(Oc3cc(CO)ncn3)ccc12` [BFH-772], the half-life was 2.5 h in [1] and 4.1 h in data set [2]. Besides, the Vd in [3] was found to be 0.63 L/kg. The same molecule gave an AUC/dose in data set [4] of 13.2 µmol·h/L. This molecule also came in with a bioavailability in data set [5] of 46%. Besides, the Cmax/dose in data set [6] was 1570 nM.

As for `Nc1nccc(Oc2ccc3c(C(=O)Nc4cccc(C(F)(F)F)c4)cccc3c2)n1`, the half-life in data set [7] and in data set [9] was 2 h in each case. In addition, in data set [8], the Vd amounted to 1.3 L/kg. In data set [10], this molecule came in with a Cmax/dose of 280 nM. In addition, the inhibition entry in data set [11] is “Active”.

On to `Nc1nccc(Oc2ccc3c(C(=O)Nc4ccc(F)c(C(F)(F)F)c4)cccc3c2)n1`, for which the T/C in data set [12] was found to be 0.176; in data set [13], 0.39; in data set [16], 0.34; in data set [17] it was 0.028; in data set [19] it was 0.39; in data set [21], 0.36. The Activity is given as 61% in [14] and 65% in data set [15]. The outcome in data set [18], in data set [20] and in data set [22] was Active.
